How the values were obtained:
Assay type in all cases: functional
[1] = tested on: Mus musculus; assay: In vivo euglycemic activity (administered by oral gavage) in C57/6J-ob/ob mice measured by normalization of blood glucose levels at a dose of 5 mg/kg.
[2] = tested on: Mus musculus; assay: In vivo euglycemic activity of the compound (administered by oral gavage) in C57/6J-ob/ob mice is measured by normalization of blood glucose levels at a dose of 2.5(mg/kg)
Procedure, shortened: (§1)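 Mice bled from retro-orbital sinus into tubes with 2% sodium heparin for baseline glucose, then dosed by oral gavage once daily for 4 days in 0.25% (w/v) methylcellulose in water, no pH adjustment (0.1 mL per 20 g). Bled 24 h after fourth dose. Samples centrifuged 2 min at 10000g. Plasma glucose measured by hexokinase UV method. Results scaled to vehicle (0%) and ciglitazone 50 mg/kg (100%).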

[3] = tested on: Mus musculus; assay: In vivo euglycemic activity of the compound (administered by oral gavage) in C57/6J-ob/ob mice is measured by normalization of blood glucose levels at a dose of 25(mg/kg); procedure, shortened: as §1
[4] = tested on: Mus musculus; assay: In vivo euglycemic activity (administered by oral gavage) in C57/6J-ob/ob mice by normalization of blood glucose levels at a dose of 0.5 mg/kg.; procedure, shortened: as §1
[5] = tested on: Mus musculus; assay: In vivo euglycemic activity (administered by oral gavage) in C57/6J-ob/ob mice by normalization of blood glucose levels at a dose of 1 mg/kg.; procedure, shortened: as §1
[6] = tested on: Mus musculus; assay: In vivo euglycemic activity (administered by oral gavage) in C57/6J-ob/ob mice by normalization of blood glucose levels at a dose of 10 mg/kg.; procedure, shortened: as §1
[7] = tested on: Mus musculus; assay: In vivo euglycemic activity of the compound (administered by oral gavage) in C57/6J-ob/ob mice is measured by normalization of blood glucose levels at a dose of 0.25(mg/kg); procedure, shortened: as §1

| Structure (SMILES) | Normalization [1] | Normalization [5] | Normalization [6] | also measured |
| --- | --- | --- | --- | --- |
| Cc1oc(-c2ccccc2)nc1CC(=O)Nc1ccc(CC2SC(=O)NC2=O)cc1 (stereo unspecified) | 64% |  |  | Normalization [2]: 16% |
| O=C1NC(=O)C(Cc2ccc(C(=O)/C=C/c3ccccc3O)cc2)S1 (stereo unspecified) |  |  |  | Normalization [3]: 0% |
| COc1ccc(-c2nc(CCC(=O)c3ccc(CC4SC(=O)NC4=O)cc3)c(C)o2)cc1 (stereo unspecified) |  | 95% |  | Normalization [4]: 43% |
| O=C1NC(=O)C(Cc2ccc(C(O)CCc3ccccc3)cc2)S1 (stereo unspecified) | 47% |  | 89% |  |
| COc1ccc(/C=C/C(=O)c2ccc(CC3SC(=O)NC3=O)cc2)cc1 (stereo unspecified) | 0% |  | 68% |  |
| Cc1oc(-c2ccc3ccccc3c2)nc1CCC(=O)c1ccc(CC2SC(=O)NC2=O)cc1 (stereo unspecified) |  | 39% |  |  |
| Cc1oc(-c2ccccc2)nc1CCS(=O)(=O)c1ccc(CC2SC(=O)NC2=O)cc1 (stereo unspecified) | 69% | 11% |  |  |
| O=C1NC(=O)C(Cc2ccc(CCCc3ccccc3)cc2)S1 (stereo unspecified) | 46% |  | 77% | Normalization [3]: 73% |
| O=C1NC(=O)C(Cc2ccc(C(=O)CCc3csc(-c4ccccc4)n3)cc2)S1 (stereo unspecified) | 91% |  |  | Normalization [2]: 48% |
| CCc1ccc(CCC(=O)c2ccc(CC3SC(=O)NC3=O)cc2)nc1 (stereo unspecified) | 0% |  | 41% |  |
| Cc1oc(-c2ccc(C(F)(F)F)cc2)nc1CCC(=O)c1ccc(/C=C2\SC(=O)NC2=O)cc1 |  | 58% |  | Normalization [4]: 28% |
| Cc1oc(-c2ccccc2)nc1/C=C/C(=O)c1ccc(CC2SC(=O)NC2=O)cc1 (stereo unspecified) | 100% |  | 59% |  |
| Cc1ccc(-c2nc(CCC(=O)c3ccc(CC4SC(=O)NC4=O)cc3)co2)cc1 (stereo unspecified) |  |  |  | Normalization [7]: 15%; Normalization [4]: 0% |
| Cc1oc(-c2ccccc2)nc1CNS(=O)(=O)c1ccc(CC2SC(=O)NC2=O)cc1 (stereo unspecified) | 0% |  |  |  |
| Cc1oc(-c2ccc(C(F)(F)F)cc2)nc1CCC(=O)c1ccc(CC2SC(=O)NC2=O)s1 (stereo unspecified) |  | 78% |  | Normalization [4]: 27% |
| O=C1NC(=O)C(Cc2ccc(C(=O)/C=C/c3ccccc3C(F)(F)F)cc2)S1 (stereo unspecified) | 39% |  | 57% |  |
| O=C1NC(=O)C(Cc2ccc(C(=O)/C=C/c3ccc(OCc4ccccc4)cc3)cc2)S1 (stereo unspecified) | 64% |  | 57% | Normalization [3]: 96% |
| COc1ccc(-c2nc(CCC(=O)c3ccc(/C=C4\SC(=O)NC4=O)cc3)c(C)o2)cc1 |  | 62% |  |  |
| CCOC(=O)c1ccc(/C=C/C(=O)c2ccc(CC3SC(=O)NC3=O)cc2)cc1 (stereo unspecified) |  |  | 4% |  |
| COc1ccc(CCC(=O)c2ccc(CC3SC(=O)NC3=O)cc2)cc1 (stereo unspecified) |  |  | 50% |  |
| Cc1oc(-c2ccccc2)nc1CN(C(=O)c1ccc(CC2SC(=O)NC2=O)cc1)c1ccccc1 (stereo unspecified) | 23% |  |  |  |
| O=C1NC(=O)C(Cc2ccc(C(=O)/C=C/c3ccco3)cc2)S1 (stereo unspecified) |  |  | 65% |  |
| Cc1oc(-c2ccco2)nc1CCC(=O)c1ccc(/C=C2\SC(=O)NC2=O)cc1 |  | 55% |  |  |
| Cc1nc(-c2ccccc2)c(CCC(=O)c2ccc(CC3SC(=O)NC3=O)cc2)s1 (stereo unspecified) | 61% |  |  | Normalization [2]: 0% |

| Structure (SMILES) | Normalization [1] | Normalization [5] | Normalization [6] | also measured |
| --- | --- | --- | --- | --- |
| Cc1oc(-c2ccccc2)nc1CC(=O)N(C)c1ccc(CC2SC(=O)NC2=O)cc1 (stereo unspecified) | 9% |  |  |  |
| O=C1NC(=O)C(Cc2ccc(C(=O)/C=C/c3cccc(Cl)c3)cc2)S1 (stereo unspecified) |  |  | 4% |  |
| CO/N=C(\CCc1nc(-c2ccccc2)oc1C)c1ccc(CC2SC(=O)NC2=O)cc1 (stereo unspecified) | 100% | 0% |  |  |
| Cc1oc(-c2ccc(Cl)cc2)nc1CCC(=O)c1ccc(CC2SC(=O)NC2=O)s1 (stereo unspecified) |  | 51% |  | Normalization [2]: 100% |
| Cc1ccc(-c2nc(CCC(=O)c3ccc(/C=C4\SC(=O)NC4=O)cc3)c(C)o2)o1 |  | 76% |  | Normalization [4]: 1% |
| Cc1oc(-c2ccccc2)nc1CCSc1ccc(CC2SC(=O)NC2=O)cc1 (stereo unspecified) |  |  |  | Normalization [4]: 0% |
| Cc1ccc(-c2nc(CCC(=O)c3ccc(/C=C4\SC(=O)NC4=O)cc3)co2)cc1 |  | 53% |  |  |
| Cc1oc(-c2cccs2)nc1CCC(=O)c1ccc(/C=C2\SC(=O)NC2=O)cc1 |  | 100% |  |  |
| Cc1oc(-c2ccc(O)cc2)nc1CCC(=O)c1ccc(CC2SC(=O)NC2=O)cc1 (stereo unspecified) |  | 0% |  |  |
| O=C1NC(=O)C(Cc2ccc(C(=O)CCc3ccc(OCc4ccccc4)cc3)cc2)S1 (stereo unspecified) |  |  | 45% |  |
| O=C1NC(=O)C(Cc2ccc(C(=O)/C=C/c3ccccc3Cl)cc2)S1 (stereo unspecified) | 65% |  | 44% |  |
| Cc1oc(-c2ccccc2)nc1CN(c1ccccc1)S(=O)(=O)c1ccc(CC2SC(=O)NC2=O)cc1 (stereo unspecified) |  |  |  | Normalization [2]: 32% |
| O=C1NC(=O)C(Cc2ccc(C(=O)/C=C/c3nc4ccccc4s3)cc2)S1 (stereo unspecified) |  |  | 0% |  |
| O=C1NC(=O)C(Cc2ccc(C(=O)CCc3coc(-c4ccccc4)n3)cc2)S1 (stereo unspecified) |  |  |  | Normalization [7]: 52%; Normalization [4]: 30% |
| Cc1oc(-c2ccccc2)nc1CN(C)S(=O)(=O)c1ccc(CC2SC(=O)NC2=O)cc1 (stereo unspecified) | 9% |  |  |  |
| Cc1cc(-c2nc(CCC(=O)c3ccc(CC4SC(=O)NC4=O)cc3)c(C)o2)cc(C)c1O (stereo unspecified) |  | 100% |  | Normalization [4]: 30% |
| Cc1oc(-c2ccccc2)nc1CCCc1ccc(CC2SC(=O)NC2=O)cc1 (stereo unspecified) |  |  |  | Normalization [4]: 37% |
| Cc1oc(-c2ccccc2)nc1CC/C(=N\OCc1ccccc1)c1ccc(CC2SC(=O)NC2=O)cc1 (stereo unspecified) | 17% |  |  |  |
| Cc1ccc(-c2nc(C/C=C/c3ccc(CC4SC(=O)NC4=O)s3)c(C)o2)cc1 (stereo unspecified) |  | 98% |  | Normalization [2]: 90%; Normalization [7]: 64%; Normalization [4]: 73% |
| Cc1ccc(-c2nc(CCC(=O)c3ccc(/C=C4\SC(=O)NC4=O)cc3)c(C)o2)cc1 |  | 0% |  | Normalization [4]: 27% |
| O=C1NC(=O)C(Cc2ccc(C(=O)Cc3ccccc3)cc2)S1 (stereo unspecified) |  |  | 0% |  |
| Cc1oc(-c2cccs2)nc1CCC(=O)c1ccc(CC2SC(=O)NC2=O)cc1 (stereo unspecified) |  | 84% |  | Normalization [7]: 27%; Normalization [4]: 71% |
| O=C1NC(=O)C(Cc2ccc(C(=O)CCc3ccco3)cc2)S1 (stereo unspecified) |  |  | 24% |  |
| Cc1oc(-c2ccccc2)nc1CN(C)C(=O)c1ccc(CC2SC(=O)NC2=O)cc1 (stereo unspecified) | 83% |  |  | Normalization [2]: 0% |

| Structure (SMILES) | Normalization [1] | Normalization [5] | Normalization [6] | also measured |
| --- | --- | --- | --- | --- |
| Cc1oc(-c2ccc3ccccc3c2)nc1CCC(=O)c1ccc(/C=C2\SC(=O)NC2=O)cc1 |  | 90% |  | Normalization [4]: 38% |
| Cc1ccc(-c2nc(CCC(=O)c3ccc(CC4SC(=O)NC4=O)s3)co2)cc1 (stereo unspecified) |  | 10% |  | Normalization [2]: 0% |
| Cc1nc(-c2ccccc2)sc1CCC(=O)c1ccc(CC2SC(=O)NC2=O)cc1 (stereo unspecified) | 75% |  |  | Normalization [2]: 33% |
| O=C1NC(=O)C(Cc2ccc(C(=O)CCc3ccc(-c4ccccc4)cc3)cc2)S1 (stereo unspecified) | 54% |  | 71% |  |
| O=C1NC(=O)C(Cc2ccc(C(O)CCc3ccccn3)cc2)S1 (stereo unspecified) |  |  | 13% |  |
| Cc1ccc(-c2nc(CCC(=O)c3ccc(CC4SC(=O)NC4=O)s3)c(C)o2)cc1 (stereo unspecified) |  | 100% |  | Normalization [4]: 27% |
| O=C1NC(=O)C(Cc2ccc(C(=O)/C=C/c3ccc(Br)cc3)cc2)S1 (stereo unspecified) |  |  | 28% |  |
| O=C1NC(=O)C(Cc2ccc(C(=O)/C=C/c3ccccc3Cc3ccccc3)cc2)S1 (stereo unspecified) |  |  | 56% |  |
| O=C1NC(=O)C(Cc2ccc(C(=O)/C=C/c3ccc(-c4ccccc4)cc3)cc2)S1 (stereo unspecified) |  |  | 56% | Normalization [3]: 65% |
| Cc1oc(-c2ccccc2)nc1CCC(O)c1ccc(CC2SC(=O)NC2=O)s1 (stereo unspecified) | 100% | 23% |  |  |
| O=C1NC(=O)C(Cc2ccc(C(=O)/C=C/c3ccccc3)cc2)S1 (stereo unspecified) | 23% |  | 65% | Normalization [3]: 99% |
| Cc1oc(-c2ccccc2)nc1CNC(=O)c1ccc(CC2SC(=O)NC2=O)cc1 (stereo unspecified) | 50% |  |  | Normalization [2]: 49% |
| O=C1NC(=O)C(Cc2ccc3c(c2)CCC(Cc2ccccc2)O3)S1 (stereo unspecified) | 48% |  | 70% | Normalization [3]: 91% |
| O=C1NC(=O)C(Cc2ccc3c(c2)CCC(Cc2ccccc2)C3=O)S1 (stereo unspecified) | 39% |  | 54% | Normalization [3]: 47% |
| CN(C)c1ccc(/C=C/C(=O)c2ccc(CC3SC(=O)NC3=O)cc2)cc1 (stereo unspecified) |  |  | 17% |  |
| Cc1oc(-c2ccccc2)nc1CC/C(=N\O)c1ccc(CC2SC(=O)NC2=O)cc1 (stereo unspecified) | 100% | 99% |  | Normalization [4]: 0% |
| O=C1NC(=O)C(Cc2ccc(C(=O)CCCc3ccccc3)cc2)S1 (stereo unspecified) |  |  | 26% |  |
| Cc1ccccc1/C=C/C(=O)c1ccc(CC2SC(=O)NC2=O)cc1 (stereo unspecified) |  |  | 21% |  |
| Cc1oc(-c2ccco2)nc1CCC(=O)c1ccc(CC2SC(=O)NC2=O)cc1 (stereo unspecified) |  | 61% |  |  |
| COc1ccccc1CCC(=O)c1ccc(CC2SC(=O)NC2=O)cc1 (stereo unspecified) |  |  | 0% |  |
| CCN(C(=O)Cc1nc(-c2ccccc2)oc1C)c1ccc(CC2SC(=O)NC2=O)cc1 (stereo unspecified) | 25% |  |  |  |
| Cc1oc(-c2ccccc2)nc1CCC(=O)c1ccc(CC2SC(=O)NC2=O)s1 (stereo unspecified) | 100% | 37% |  | Normalization [2]: 99% |
| Cc1oc(-c2ccc3ccccc3c2)nc1CCS(=O)(=O)c1ccc(CC2SC(=O)NC2=O)cc1 (stereo unspecified) | 0% |  |  | Normalization [2]: 0% |
| COCc1ccc(/C=C/C(=O)c2ccc(CC3SC(=O)NC3=O)cc2)cc1 (stereo unspecified) |  |  |  | Normalization [3]: 0% |
